Screens: PubChem BioAssay, Broad Institute
PglD inh – inhibitors of Campylobacter jejuni PglD acetyltransferase; purified PglD enzyme, DTNB colorimetric CoA detection; 0.098% of 360,000 active; AID 602405; inhibition, % at 12.5 µM; in the data active = inhibition above about 16%, passing the limit was not always enough
Statin myotox sup – protects C2C12 myotubes from simvastatin toxicity | rescue of ATP level, % at 7.49 µM | ATP luminescence, 48 h; scaled: DMSO 0, geranylgeraniol control 100 | 0.78% of 330,000 active;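 active = mean ATP rescue above about 67%, or every replicate alone reaching that limit, limit read from the data, passing the limit was not always enough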;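 also: myotubes were challenged with 10 µM simvastatin during compound exposure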
DENV2 CPE rescue – DENV2-induced cell death inhibition; AID 651640; DENV2-infected cells, cytopathic effect rescue, plate reader; 1.7% of 350,000 active; CPE inhibition, % at 9.99 µM; in the data active = CPE inhibition above about 20%, passing the limit was not always enough; tested in BHK-21 cells
XiGFP reactiv – activators of X-chromosome reactivation in mouse fibroblasts | XiGFP mouse fibroblasts, % GFP-positive cells imaging, 3 d; cells co-treated with 5-aza-dC sensitizer; scaled so ellipticine positive control = 100% | activation, % at 7.58 µM | 0.055% of 360,000 active;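 active = mean normalized replicate activation at least 10% and every replicate at or above 10%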
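System: 68-5-11 XiGFP fibroblast line | Buffer or medium: DMEM containing 5-aza-dC | Compound: Single point | Times: Compounds 3 days, fix/stain 15 min at room temperature | Benchmarks: Positive control ellipticine, 6 µM final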
E-sel inducer – induces E-selectin expression in human endothelial cells. activation, % at 7.58 µM. HUVEC E-selectin immunofluorescence imaging; normalized: neutral wells 0, TNF-alpha wells 100. AID 686992. P16581. 0.37% of 260,000 active;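 active = mean E-selectin-positive cell signal at least 10% of the positive control, reached in at least 60% of replicates, without over 20% cell loss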
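Test system: HUVEC; input: 3,000 HUVEC/well; measured by: immunofluorescence imaging; read-out: % PE-positive cells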
FGF22 binding – shifts melting point of recombinant human FGF22; recombinant FGF22 thermal shift, SYPRO orange fluorescence; percent of sucrose octasulfate shift, DMSO zero; activity (Tm shift, normalised), % at 9.99 µM; 1.5% of 340,000 active; AID 651658;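 active = mean Tm shift, scaled 0 neutral to 100 positive control, at about 1.3% or above, every replicate too, limit read from the data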
Target sequence (Q9HCT0 whole entry, looked up): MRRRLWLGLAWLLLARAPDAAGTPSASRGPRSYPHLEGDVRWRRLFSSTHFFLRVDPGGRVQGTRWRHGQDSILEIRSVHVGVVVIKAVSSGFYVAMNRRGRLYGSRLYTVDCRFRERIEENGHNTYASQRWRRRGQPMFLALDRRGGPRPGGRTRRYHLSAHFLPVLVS
Hits are given with their value; n = inactive; u = inconclusive; x = not tested or not shown; ! = a repeat was not active. In the library only some 3.3% were active in any assay of this set; here they are far more common.

SMILES | PglD inh | Statin myotox sup | DENV2 CPE rescue | XiGFP reactiv | E-sel inducer | FGF22 binding
O=C(CCCN1C(=O)/C(=C/c2cccs2)SC1=S)NNC(=O)c1cccnc1 | n | n | n | n | x | n
C/C(CC(=O)Nc1ccc(C)c(Cl)c1)=N\NC(=O)Cc1cnc(N)s1 | x | x | n | n | x | 43
C[C@@H]1CCCCO[C@H](CN(C)C(=O)NC2CCCCC2)[C@H](C)CN([C@H](C)CO)C(=O)c2cc(NC(=O)Nc3ccc(C(F)(F)F)cc3)ccc2O1 | n | x | 31 | n | n | n
CC(C)(C)C1CCc2c(sc(NC(=O)C3CCCO3)c2C(N)=O)C1 (stereo not given) | n | 96 | x | x | x | x
C[C@@H]1CCCCO[C@@H](CN(C)C(=O)Nc2ccc(C(F)(F)F)cc2)[C@H](C)CN([C@H](C)CO)C(=O)c2cc(NS(=O)(=O)c3ccc(F)cc3)ccc2O1 | n | x | 69 | n | x | n
CC(=O)N1CCN(Cc2nc(-c3cccc(Cl)c3)no2)CC1 | x | x | n | n | n | 43.1
O=C(Nc1ccc(Cl)cc1C(=O)NCc1cccnc1)c1ccco1 | n | n | x | x | x | x
C[C@H](CO)N1C[C@H](C)[C@@H](CN(C)Cc2ccc(Cl)c(Cl)c2)Oc2ccc(NC(=O)c3ccncc3)cc2CC1=O | n | 133 | n | n | n | n
CN(C)C1(CNC(=O)C2CCN(S(=O)(=O)c3ccccc3C(F)(F)F)CC2)CCCCC1 | n | n | 31.0 | n | x | n
O=C(C[C@@H]1C[C@@H]2c3cc(NC(=O)C4CCOCC4)ccc3O[C@@H]2[C@@H](CO)O1)NCc1ccccc1F | n | n | n | n | n | n
COc1ccccc1NC(=O)N1CCCCN2[C@H](CO)[C@@H](c3ccc(C#Cc4ccccc4)cc3)[C@H]2C1 | n | x | n | n | n | n
OC(c1cccc(OCc2ccccc2)c1)c1nnc(-c2ccccc2)o1 (stereo not given) | n | 146 | x | x | x | x
Cc1nn(-c2cccc(C(=O)O)c2)c(C)c1[N+](=O)[O-] | x | x | n | n | x | 44
Cc1c(C)c2c(OCC(=O)N3CCC(O)CC3)cc3c(c2oc1=O)CCC(C)(C)O3 | n | n | 46.6 | x | x | n
O=C(Nc1ccc(Cl)cc1)N[C@H]1CC[C@@H](CCn2cc(-c3ccccc3F)nn2)O[C@@H]1CO | n | n | n | n | n | n
COc1cccc(-c2ccc3n(c2=O)C[C@H]2[C@H](CO)[C@@H](C(=O)NCC4CC4)N(C(=O)NC(C)C)[C@@H]32)c1 | n | n | n | n | n | n
CO[C@H]1CN(C)C(=O)c2ccc(NS(=O)(=O)c3cccc(C)c3)cc2OC[C@H](C)NC[C@@H]1C | x | x | n | n | n | n
O=C(CCCOc1ccc(Cl)cc1Cl)NCCc1nnc2ccccn12 | x | x | n | n | n | n
Cc1ccc(S(=O)(=O)Nc2ccc3c(c2)C(=O)N([C@H](C)CO)C[C@@H](C)[C@@H](CN(C)S(=O)(=O)c2cn(C)cn2)OCCCC[C@H](C)O3)cc1 | n | x | 34 | n | n | n
CCS(=O)(=O)N1CC2(C1)[C@@H](c1ccccc1)[C@H](CO)N2Cc1ccccn1 | x | x | 21.7 | n | n | n
COCCCn1c(=O)/c(=C\c2ccccc2OC(F)F)s/c1=C(/C#N)C(N)=O | n | n | n | n | 37.6 | n
COc1ccc(S(=O)(=O)N2CCC(C(=O)N[C@H](C(=O)NCc3ccccc3)C(C)C)CC2)cc1 | n | n | 47.1 | n | n | 43.9
O=Cc1ccc(-c2ccccc2C(=O)O)o1 | x | n | n | n | x | 43
CC(C)NC(=O)N(C)C[C@H]1Oc2c(NC(=O)c3nc4ccccc4s3)cccc2C(=O)N([C@H](C)CO)C[C@@H]1C | n | x | u | n | n | n
c1cc(-c2ccc(C3[C@H]4CNC[C@@H]3N4CC3CCCCC3)cc2)ccn1 (stereo not given in full) | x | x | 45.9! | n | n | n
SMILES | PglD inh | Statin myotox sup | DENV2 CPE rescue | XiGFP reactiv | E-sel inducer | FGF22 binding
O=C(N[C@H]1C[C@@H]2O[C@@H](CO)CC[C@@H]2O[C@@H]1CCc1ccc(C#CC2CC2)cc1)c1cccc(F)c1 | x | x | n | x | x | x
N/C(=N\OC(=O)c1ccc(Br)cc1)c1ccccc1 | x | n | x | x | x | x
C[C@@H]1CN([C@@H](C)CO)C(=O)c2cc(NC(=O)Cn3cnnn3)ccc2O[C@H]1CN(C)Cc1ccc2c(c1)OCO2 | x | x | x | n | n | x
C[C@@H]1CN([C@H](C)CO)C(=O)c2cccc(NC(=O)c3ccc(-c4nccs4)cc3)c2O[C@@H]1CN(C)S(=O)(=O)c1cn(C)cn1 | n | x | n | n | n | n
COc1ccc(OCC(=O)N/N=C/c2ccncc2)cc1 | n | n | n | n | x | n
COCCCN1C(=O)C(=O)/C(=C(/O)c2ccc(OC)cc2)C1c1cccc(OC)c1 (stereo not given) | x | 125.1 | x | x | x | x
Cc1noc(C)c1NC(=O)Nc1ccc2c(c1)C(=O)N([C@@H](C)CO)C[C@@H](C)[C@@H](CN(C)C)OCCCC[C@@H](C)O2 | n | n | 84 | n | n | n
CC1(C)N=C(N)NC(Nc2ccccc2Cl)=N1 | n | n | n | n | x | 43.0
Cc1c(CCC(=O)NCCCN2CCCC2=O)c(=O)oc2c(C)c(O)ccc12 | n | n | u | x | x | n
COc1ccc2c3c([nH]c2c1)[C@@H](CO)N(C(=O)Nc1ccc(F)cc1)CC31CN(CC2CC2)C1 | x | x | x | n | x | x
C[C@@H]1CN([C@H](C)CO)C(=O)Cc2cc(NC(=O)Nc3ccc4c(c3)OCO4)ccc2O[C@H]1CN(C)CC1CCCCC1 | n | n | n | n | n | n
C[C@H](CO)N1C[C@H](C)[C@@H](CN(C)C)OCCCC[C@H](C)Oc2ccc(NC(=O)c3ccncc3)cc2C1=O | n | n | 64.8 | n | n | n
COc1ccc(NC(=O)Nc2ccc3c(c2)C(=O)N([C@H](C)CO)C[C@@H](C)[C@H](CN(C)S(=O)(=O)c2ccccc2)OCCCC[C@H](C)O3)cc1 | n | x | 30 | n | x | n
O=C(COc1ccc2ccccc2c1)NNC(=O)Cc1ccccc1 | n | n | n | n | x | n
CCCn1c2c(c(O)c(C(=O)NC)c1=O)CCCC2 | n | 119 | x | x | x | x
